Laboratory results published in ChEMBL document CHEMBL4715736, “Identification of anticancer agents based on the thieno[2,3-b]pyridine and 1H-pyrazole molecular scaffolds” (2016).

Tests used:
Format in all cases: functional
Settings in all cases: read-out: Activity
UO-31 = test: Growth inhibition of human UO-31 cells assessed as cell growth at 10 uM incubated for 48 hrs by sulforhodamine B assay relative to control
Method in brief: (§1)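 Run by the NCI Developmental Therapeutics Program as part of its 60-line human tumour panel. Each compound tested at a single 10 µM dose. Growth expressed as % relative to untreated control cells (100%).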

MDA-MB-231 = test: Growth inhibition of human MDA-MB-231 cells assessed as cell growth at 10 uM incubated for 48 hrs by sulforhodamine B assay relative to control
Method in brief: (§2)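 Submitted to the NCI Developmental Therapeutics Program for the NCI60 human tumour cell line panel. First screen at a single 10 µM concentration. Read-out is growth relative to untreated control cells set at 100%.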

LOX IMVI = test: Growth inhibition of human LOX IMVI cells assessed as cell growth at 10 uM incubated for 48 hrs by sulforhodamine B assay relative to control; method in brief: as §2
OVCAR-8 = test: Growth inhibition of human OVCAR-8 cells assessed as cell growth at 10 uM incubated for 48 hrs by sulforhodamine B assay relative to control; method in brief: as §1
CCRF-CEM = test: Growth inhibition of human CCRF-CEM cells assessed as cell growth at 10 uM incubated for 48 hrs by sulforhodamine B assay relative to control
Method in brief: (§3)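 NCI Developmental Therapeutics Program NCI60 panel. Compounds that were active in the 10 µM one-dose screen went on to dose–response testing. Growth at each concentration is expressed relative to untreated control (100%). GI50 (concentration giving 50% of maximal inhibition of proliferation) and TGI (concentration giving total growth inhibition) were derived from the curves.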

U-251 = test: Growth inhibition of human U-251 cells assessed as cell growth at 10 uM incubated for 48 hrs by sulforhodamine B assay relative to control; method in brief: as §1
HCC 2998 = test: Growth inhibition of human HCC 2998 cells assessed as cell growth at 10 uM incubated for 48 hrs by sulforhodamine B assay relative to control; method in brief: as §3
MOLT-4 = test: Growth inhibition of human MOLT-4 cells assessed as cell growth at 10 uM incubated for 48 hrs by sulforhodamine B assay relative to control; method in brief: as §2
HL-60(TB) = test: Growth inhibition of human HL-60(TB) cells assessed as cell growth at 10 uM incubated for 48 hrs by sulforhodamine B assay relative to control
Method in brief: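 Screened by the NCI Developmental Therapeutics Program on its panel of 60 human tumour cell lines. Compounds were first tested at a single 10 µM dose, and compounds active there went to dose-response curves. Growth is expressed relative to untreated control (100%). GI50 (50% of maximal proliferation inhibition) and TGI (total growth inhibition) were derived from the dose-response data.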

UACC-257 = test: Growth inhibition of human UACC-257 cells assessed as cell growth at 10 uM incubated for 48 hrs by sulforhodamine B assay relative to control; method in brief: as §1
UACC-62 = test: Growth inhibition of human UACC-62 cells assessed as cell growth at 10 uM incubated for 48 hrs by sulforhodamine B assay relative to control; method in brief: as §1
786-0 = test: Growth inhibition of human 786-0 cells assessed as cell growth at 10 uM incubated for 48 hrs by sulforhodamine B assay relative to control; method in brief: as §3
Malme-3M = test: Growth inhibition of human Malme-3M cells assessed as cell growth at 10 uM incubated for 48 hrs by sulforhodamine B assay relative to control; method in brief: as §2
SK-MEL-5 = test: Growth inhibition of human SK-MEL-5 cells assessed as cell growth at 10 uM incubated for 48 hrs by sulforhodamine B assay relative to control; method in brief: as §1
IGROV-1 = test: Growth inhibition of human IGROV-1 cells assessed as cell growth at 10 uM incubated for 48 hrs by sulforhodamine B assay relative to control; method in brief: as §2
RPMI-8226 = test: Growth inhibition of human RPMI-8226 cells assessed as cell growth at 10 uM incubated for 48 hrs by sulforhodamine B assay relative to control; method in brief: as §1
SF-539 = test: Growth inhibition of human SF-539 cells assessed as cell growth at 10 uM incubated for 48 hrs by sulforhodamine B assay relative to control; method in brief: as §1
RXF 393 = test: Growth inhibition of human RXF 393 cells assessed as cell growth at 10 uM incubated for 48 hrs by sulforhodamine B assay relative to control; method in brief: as §1
KM12 = test: Growth inhibition of human KM12 cells assessed as cell growth at 10 uM incubated for 48 hrs by sulforhodamine B assay relative to control; method in brief: as §2
NCI-H23 = test: Growth inhibition of human NCI-H23 cells assessed as cell growth at 10 uM incubated for 48 hrs by sulforhodamine B assay relative to control; method in brief: as §2
A498 = test: Growth inhibition of human A498 cells assessed as cell growth at 10 uM incubated for 48 hrs by sulforhodamine B assay relative to control; method in brief: as §3
MDA-MB-468 = test: Growth inhibition of human MDA-MB-468 cells assessed as cell growth at 10 uM incubated for 48 hrs by sulforhodamine B assay relative to control; method in brief: as §2
SNB-19 = test: Growth inhibition of human SNB-19 cells assessed as cell growth at 10 uM incubated for 48 hrs by sulforhodamine B assay relative to control; method in brief: as §1
SF-295 = test: Growth inhibition of human SF-295 cells assessed as cell growth at 10 uM incubated for 48 hrs by sulforhodamine B assay relative to control; method in brief: as §1
SN12C = test: Growth inhibition of human SN12C cells assessed as cell growth at 10 uM incubated for 48 hrs by sulforhodamine B assay relative to control; method in brief: as §1
OVCAR-5 = test: Growth inhibition of human OVCAR-5 cells assessed as cell growth at 10 uM incubated for 48 hrs by sulforhodamine B assay relative to control; method in brief: as §1
HOP-62 = test: Growth inhibition of human HOP-62 cells assessed as cell growth at 10 uM incubated for 48 hrs by sulforhodamine B assay relative to control; method in brief: as §2
A549 = test: Growth inhibition of human A549/ATCC cells assessed as cell growth at 10 uM incubated for 48 hrs by sulforhodamine B assay relative to control; method in brief: as §3
MDA-MB-435 = test: Growth inhibition of human MDA-MB-435 cells assessed as cell growth at 10 uM incubated for 48 hrs by sulforhodamine B assay relative to control; method in brief: as §2
T47D = test: Growth inhibition of human T47D cells assessed as cell growth at 10 uM incubated for 48 hrs by sulforhodamine B assay relative to control; method in brief: as §1
HOP-92 = test: Growth inhibition of human HOP-92 cells assessed as cell growth at 10 uM incubated for 48 hrs by sulforhodamine B assay relative to control; method in brief: as §2
M14 = test: Growth inhibition of human M14 cells assessed as cell growth at 10 uM incubated for 48 hrs by sulforhodamine B assay relative to control; method in brief: as §2
OVCAR-3 = test: Growth inhibition of human OVCAR-3 cells assessed as cell growth at 10 uM incubated for 48 hrs by sulforhodamine B assay relative to control; method in brief: as §1
DU-145 = test: Growth inhibition of human DU-145 cells assessed as cell growth at 10 uM incubated for 48 hrs by sulforhodamine B assay relative to control; method in brief: as §3

Row | Compound | growth at 10 µM (UO-31) | growth at 10 µM (MDA-MB-231) | growth at 10 µM (LOX IMVI) | growth at 10 µM (OVCAR-8) | growth at 10 µM (CCRF-CEM) | growth at 10 µM (U-251) | growth at 10 µM (HCC 2998) | growth at 10 µM (MOLT-4) | growth at 10 µM (HL-60(TB)) | growth at 10 µM (UACC-257) | growth at 10 µM (786-0) | growth at 10 µM (Malme-3M) | growth at 10 µM (SK-MEL-5) | growth at 10 µM (IGROV-1) | growth at 10 µM (RPMI-8226) | growth at 10 µM (SF-539) | growth at 10 µM (RXF 393) | growth at 10 µM (KM12) | growth at 10 µM (A498) | growth at 10 µM (MDA-MB-468) | further results
1 | COc1ccc(S(=O)(=O)n2ccc(-c3ccc4c(c3)CCC(C)(C)O4)n2)cc1 | 78.1% | 87.7% | 79.5% | 83.8% | 58.9% | 84.2% | 88.9% | 65.9% | 60% | 57.4% | 67.6% | 110% | 42.6% | 90.8% | 49.2% | 103% | 110% | 81.9% | 89.1% | 36.6% | growth at 10 µM (UACC-62): 50.5%; growth at 10 µM (NCI-H23): 59.6%; growth at 10 µM (SNB-19): 87.1%; growth at 10 µM (SF-295): 47.7%; growth at 10 µM (SN12C): 97.5%; growth at 10 µM (OVCAR-5): 109%; growth at 10 µM (HOP-62): 112%; growth at 10 µM (A549): 74%; growth at 10 µM (MDA-MB-435): 74.3%; growth at 10 µM (T47D): 46.7%; growth at 10 µM (HOP-92): 61.4%; growth at 10 µM (M14): 86.5%; growth at 10 µM (OVCAR-3): 81.2%
2 | CN1CCc2nc3sc(C(N)=O)c(N)c3c(-c3cccs3)c2C1 | 11% | 28% | 3% | 7% | 10% | 10% | 14% | 9% | -18% | 10% | 19% | 16% | -25% | 18% | 12% | -18% | -43% | 7% | -15% | -35% | growth at 10 µM (DU-145): 10%; growth at 10 µM (UACC-62): -21%; growth at 10 µM (NCI-H23): 3%; growth at 10 µM (SNB-19): 19%; growth at 10 µM (SF-295): 10%; growth at 10 µM (SN12C): 11%; growth at 10 µM (HOP-62): 1%; growth at 10 µM (A549): 13%; growth at 10 µM (MDA-MB-435): 10%; growth at 10 µM (T47D): 8%; growth at 10 µM (HOP-92): -4%; growth at 10 µM (M14): 11%; growth at 10 µM (OVCAR-3): -22%
3 | CCc1ccccc1NC(=O)c1sc2nc3c(cc2c1N)C(=O)CCC3 | 44.5% | 36% | 42.6% | 24.3% | 4% | 13% | 20% | 24.4% | -10.3% | 60% | 35.1% | 60.8% | 17% | 33.3% | -1% | -17% | -4% | 21% | -9.7% | 14% | growth at 10 µM (DU-145): 2.55%; growth at 10 µM (SNB-19): 35%; growth at 10 µM (SF-295): -3.21%; growth at 10 µM (SN12C): 40%; growth at 10 µM (OVCAR-5): 22%; growth at 10 µM (HOP-62): 35.5%; growth at 10 µM (A549): 21.5%; growth at 10 µM (MDA-MB-435): -56.6%; growth at 10 µM (T47D): 22%; growth at 10 µM (HOP-92): 54%; growth at 10 µM (M14): 5%; growth at 10 µM (OVCAR-3): -12.7%
4 | Cc1ccc(NC(=O)c2sc3nc4c(cc3c2N)C(=O)CCC4)cc1C | 45% | 22% | 39.2% | 31% | -6% | 10% | 10% | 27.6% | -21% | 54.2% | 29% | 47% | 16% | 23.9% | -2% | -18% | -18% | 19.5% | -16% | 4% | growth at 10 µM (DU-145): 8.18%; growth at 10 µM (SNB-19): 31%; growth at 10 µM (SF-295): 8.72%; growth at 10 µM (SN12C): 35%; growth at 10 µM (OVCAR-5): 21%; growth at 10 µM (HOP-62): 23.6%; growth at 10 µM (A549): 19.5%; growth at 10 µM (MDA-MB-435): -67%; growth at 10 µM (T47D): 24.1%; growth at 10 µM (HOP-92): 50%; growth at 10 µM (M14): -23%; growth at 10 µM (OVCAR-3): -17%
